ChEMBL document CHEMBL1142148, “Antibiotic susceptibility profile of bifidobacteria as affected by oxgall, acid, and hydrogen peroxide stress” (2007)
In brackets after ≈: the same amount, converted by molar mass.

What was measured:
Bifidobacterium animalis [1] = experiment: Antimicrobial activity against Bifidobacterium animalis ATCC 27536; type: functional
How it was run: (§1)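 Broth microdilution in MRS plus 0.05% L-cysteine-HCl. Mid-log culture adjusted to OD650 0.1, giving about 2.5 × 10^4 to 5.0 × 10^4 CFU/well, then added to twofold serial dilutions of agent. Plates incubated anaerobically at 37°C for 18 h and read at OD650. MIC is the lowest concentration matching the uninoculated blank OD, taken as the median of four repeats.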

Bifidobacterium bifidum [2] = experiment: Antimicrobial activity against Bifidobacterium bifidum R0071; type: functional; how it was run: as §1
Bifidobacterium bifidum [3] = experiment: Antimicrobial activity against Bifidobacterium bifidum ATCC 15696; type: functional; how it was run: as §1
Bifidobacterium bifidum [4] = experiment: Antimicrobial activity against Bifidobacterium bifidum BB12; type: functional; how it was run: as §1
Bifidobacterium breve [5] = experiment: Antimicrobial activity against Bifidobacterium breve ATCC 15700; type: functional; how it was run: as §1
[6] = Antimicrobial activity against Bifidobacterium infantis ATCC 15697; type: functional, Bifidobacterium longum subsp. infantis; conditions: Bifidobacterium longum; how it was run: as §1
Bifidobacterium longum [7] = experiment: Antimicrobial activity against Bifidobacterium longum ATCC 15708; type: functional; how it was run: as §1
Bifidobacterium longum [8] = experiment: Antimicrobial activity against Bifidobacterium longum R0175; type: functional; how it was run: as §1
Bifidobacterium longum [9] = experiment: Antimicrobial activity against Bifidobacterium longum P/N 601377; type: functional; how it was run: as §1
[10] = system: Bifidobacterium pseudolongum; experiment: Antimicrobial activity against Bifidobacterium pseudolongum ATCC 25562; type: functional; how it was run: as §1
[11] = system: Bifidobacterium thermophilum; experiment: Antimicrobial activity against Bifidobacterium thermophilum ATCC 25866; type: functional; how it was run: as §1
Bifidobacterium breve [12] = experiment: Antimicrobial activity against Bifidobacterium breve R0070; type: functional; how it was run: as §1
Bifidobacterium animalis [13] = experiment: Antimicrobial activity against 60 min 1 M HCl-stressed Bifidobacterium animalis ATCC 27536 after 18 hrs; type: functional
How it was run: (§2)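 Mid-log MRS culture pelleted and resuspended in MRS broth brought to pH 2.0 with 1 M HCl, held anaerobically at 37°C for 60 min, then subcultured in MRS (pH 6.5) for 24 h anaerobically before MIC testing by broth microdilution (as for unstressed cells). Table footnote gives 18 h anaerobic regrowth after the stress. MIC is the median of four repetitions.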

Bifidobacterium bifidum [14] = experiment: Antimicrobial activity against 60 min 1 M HCl-stressed Bifidobacterium bifidum R0071 after 18 hrs; type: functional; how it was run: as §2
Bifidobacterium bifidum [15] = experiment: Antimicrobial activity against 60 min 1 M HCl-stressed Bifidobacterium bifidum BB12 after 18 hrs; type: functional; how it was run: as §2
Bifidobacterium breve [16] = experiment: Antimicrobial activity against 60 min 1 M HCl-stressed Bifidobacterium breve ATCC 15700 after 18 hrs; type: functional; how it was run: as §2
Bifidobacterium breve [17] = experiment: Antimicrobial activity against 60 min 1 M HCl-stressed Bifidobacterium breve R0070 after 18 hrs; type: functional; how it was run: as §2
[18] = Antimicrobial activity against 60 min 1 M HCl-stressed Bifidobacterium infantis ATCC 15697 after 18 hrs; type: functional, Bifidobacterium longum subsp. infantis; conditions: Bifidobacterium longum; how it was run: as §2
Bifidobacterium longum [19] = experiment: Antimicrobial activity against 60 min 1 M HCl-stressed Bifidobacterium longum ATCC 15707 after 18 hrs; type: functional; how it was run: as §2
Bifidobacterium longum [20] = experiment: Antimicrobial activity against 60 min 1 M HCl-stressed Bifidobacterium longum R0175 after 18 hrs; type: functional; how it was run: as §2
Bifidobacterium longum [21] = experiment: Antimicrobial activity against 60 min 1 M HCl-stressed Bifidobacterium longum P/N 601377 after 18 hrs; type: functional; how it was run: as §2
[22] = system: Bifidobacterium pseudolongum; experiment: Antimicrobial activity against 60 min 1 M HCl-stressed Bifidobacterium pseudolongum ATCC 25562 after 18 hrs; type: functional; how it was run: as §2
[23] = system: Bifidobacterium thermophilum; experiment: Antimicrobial activity against 60 min 1 M HCl-stressed Bifidobacterium thermophilum ATCC 25866 after 18 hrs; type: functional; how it was run: as §2
Bifidobacterium animalis [24] = experiment: Antimicrobial activity against 90 mins oxgall-stressed Bifidobacterium animalis ATCC 27536 after 18 hrs; type: functional
How it was run: (§3)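 Cells pelleted from mid-log MRS culture and resuspended in MRS (initial pH 6.5) with 0.3% (wt/vol) oxgall for 90 min anaerobically at 37°C. They were then regrown in MRS pH 6.5 for 24 h (footnote: 18 h) anaerobically and tested for MIC by the same broth microdilution assay. Median of four repetitions.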

Bifidobacterium bifidum [25] = experiment: Antimicrobial activity against 90 mins oxgall-stressed Bifidobacterium bifidum R0071 after 18 hrs; type: functional; how it was run: as §3
Bifidobacterium bifidum [26] = experiment: Antimicrobial activity against 90 mins oxgall-stressed Bifidobacterium bifidum ATCC 15696 after 18 hrs; type: functional; how it was run: as §3
Bifidobacterium bifidum [27] = experiment: Antimicrobial activity against 90 mins oxgall-stressed Bifidobacterium bifidum BB12 after 18 hrs; type: functional; how it was run: as §3
Bifidobacterium breve [28] = experiment: Antimicrobial activity against 90 mins oxgall-stressed Bifidobacterium breve ATCC 15700 after 18 hrs; type: functional; how it was run: as §3
Bifidobacterium breve [29] = experiment: Antimicrobial activity against 90 mins oxgall-stressed Bifidobacterium breve R0070 after 18 hrs; type: functional; how it was run: as §3
[30] = Antimicrobial activity against 90 mins oxgall-stressed Bifidobacterium infantis ATCC 15697 after 18 hrs; type: functional, Bifidobacterium longum subsp. infantis; conditions: Bifidobacterium longum; how it was run: as §3
Bifidobacterium longum [31] = experiment: Antimicrobial activity against 90 mins oxgall-stressed Bifidobacterium longum ATCC 15707 after 18 hrs; type: functional; how it was run: as §3
Bifidobacterium longum [32] = experiment: Antimicrobial activity against 90 mins oxgall-stressed Bifidobacterium longum ATCC 15708 after 18 hrs; type: functional; how it was run: as §3
Bifidobacterium longum [33] = experiment: Antimicrobial activity against Bifidobacterium longum ATCC 15707; type: functional; how it was run: as §1
Bifidobacterium longum [34] = experiment: Antimicrobial activity against 90 mins oxgall-stressed Bifidobacterium longum R0175 after 18 hrs; type: functional; how it was run: as §3
Bifidobacterium longum [35] = experiment: Antimicrobial activity against 90 mins oxgall-stressed Bifidobacterium longum P/N 601377 after 18 hrs; type: functional; how it was run: as §3
[36] = system: Bifidobacterium pseudolongum; experiment: Antimicrobial activity against 90 mins oxgall-stressed Bifidobacterium pseudolongum ATCC 25562 after 18 hrs; type: functional; how it was run: as §3
[37] = system: Bifidobacterium thermophilum; experiment: Antimicrobial activity against 90 mins oxgall-stressed Bifidobacterium thermophilum ATCC 25866 after 18 hrs; type: functional; how it was run: as §3
Bifidobacterium animalis [38] = experiment: Antimicrobial activity against 90 mins hydrogen peroxide-stressed Bifidobacterium animalis ATCC 27536 after 18 hrs; type: functional
How it was run: (§4)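 Stress applied for 90 min at 37°C under anaerobic conditions, using MRS (initial pH 6.5) containing H2O2 at each strain's own inhibitory concentration. The H2O2 level was set beforehand by microplate tolerance testing. Challenged cells were regrown in MRS for 24 h (footnote: 18 h) before MIC testing by broth microdilution. Median of four repetitions.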

Bifidobacterium bifidum [39] = experiment: Antimicrobial activity against 90 mins hydrogen peroxide-stressed Bifidobacterium bifidum R0071 after 18 hrs; type: functional; how it was run: as §4
Bifidobacterium bifidum [40] = experiment: Antimicrobial activity against 90 mins hydrogen peroxide-stressed Bifidobacterium bifidum BB12 after 18 hrs; type: functional; how it was run: as §4
Bifidobacterium breve [41] = experiment: Antimicrobial activity against 90 mins hydrogen peroxide-stressed Bifidobacterium breve ATCC 15700 after 18 hrs; type: functional; how it was run: as §4
Bifidobacterium breve [42] = experiment: Antimicrobial activity against 90 mins hydrogen peroxide-stressed Bifidobacterium breve R0070 after 18 hrs; type: functional; how it was run: as §4
Bifidobacterium longum [43] = experiment: Antimicrobial activity against 90 mins hydrogen peroxide-stressed Bifidobacterium longum ATCC 15707 after 18 hrs; type: functional; how it was run: as §4
Bifidobacterium longum [44] = experiment: Antimicrobial activity against 90 mins hydrogen peroxide-stressed Bifidobacterium longum ATCC 15708 after 18 hrs; type: functional; how it was run: as §4
Bifidobacterium longum [45] = experiment: Antimicrobial activity against 90 mins hydrogen peroxide-stressed Bifidobacterium longum R0175 after 18 hrs; type: functional; how it was run: as §4
Bifidobacterium longum [46] = experiment: Antimicrobial activity against 90 mins hydrogen peroxide-stressed Bifidobacterium longum P/N 601377 after 18 hrs; type: functional; how it was run: as §4
[47] = system: Bifidobacterium thermophilum; experiment: Antimicrobial activity against 90 mins hydrogen peroxide-stressed Bifidobacterium thermophilum ATCC 25866 after 18 hrs; type: functional; how it was run: as §4

MIC (Bifidobacterium animalis [1]): 0.98 µg/mL (≈ 2.93 µM) | MIC (Bifidobacterium bifidum [2]): 3.9 µg/mL (≈ 11.7 µM) | MIC (Bifidobacterium bifidum [3]): 0.98 µg/mL (≈ 2.93 µM) | MIC (Bifidobacterium bifidum [4]): 0.98 µg/mL (≈ 2.93 µM) | MIC (Bifidobacterium breve [5]): 0.98 µg/mL (≈ 2.93 µM) | MIC [6]: 0.98 µg/mL (≈ 2.93 µM) | MIC (Bifidobacterium longum [7]): 0.98 µg/mL (≈ 2.93 µM) | MIC (Bifidobacterium longum [8]): 3.9 µg/mL (≈ 11.7 µM) | MIC (Bifidobacterium longum [9]): 0.98 µg/mL (≈ 2.93 µM) | MIC [10]: 0.98 µg/mL (≈ 2.93 µM) | MIC [11]: 0.98 µg/mL (≈ 2.93 µM) | MIC (Bifidobacterium breve [12]): 1.9 µg/mL (≈ 5.68 µM) | MIC (Bifidobacterium animalis [13]): 0.98 µg/mL (≈ 2.93 µM) | MIC (Bifidobacterium bifidum [14]): 1.9 µg/mL (≈ 5.68 µM) | MIC (Bifidobacterium bifidum [15]): 0.98 µg/mL (≈ 2.93 µM) | MIC (Bifidobacterium breve [16]): 0.98 µg/mL (≈ 2.93 µM) | MIC (Bifidobacterium breve [17]): 1.9 µg/mL (≈ 5.68 µM) | MIC [18]: 0.98 µg/mL (≈ 2.93 µM) | MIC (Bifidobacterium longum [19]): 0.98 µg/mL (≈ 2.93 µM) | MIC (Bifidobacterium longum [20]): 0.98 µg/mL (≈ 2.93 µM) | MIC (Bifidobacterium longum [21]): 0.98 µg/mL (≈ 2.93 µM) | MIC [22]: 0.98 µg/mL (≈ 2.93 µM) | MIC [23]: 0.98 µg/mL (≈ 2.93 µM) | MIC (Bifidobacterium animalis [24]): 0.98 µg/mL (≈ 2.93 µM) | MIC (Bifidobacterium bifidum [25]): 0.98 µg/mL (≈ 2.93 µM) | MIC (Bifidobacterium bifidum [26]): 0.98 µg/mL (≈ 2.93 µM) | MIC (Bifidobacterium bifidum [27]): 0.98 µg/mL (≈ 2.93 µM) | MIC (Bifidobacterium breve [28]): 0.98 µg/mL (≈ 2.93 µM) | MIC (Bifidobacterium breve [29]): 0.98 µg/mL (≈ 2.93 µM) | MIC [30]: 0.98 µg/mL (≈ 2.93 µM) | MIC (Bifidobacterium longum [31]): 0.98 µg/mL (≈ 2.93 µM) | MIC (Bifidobacterium longum [32]): 0.98 µg/mL (≈ 2.93 µM) | MIC (Bifidobacterium longum [33]): 0.98 µg/mL (≈ 2.93 µM) | MIC (Bifidobacterium longum [34]): 0.98 µg/mL (≈ 2.93 µM) | MIC (Bifidobacterium longum [35]): 0.98 µg/mL (≈ 2.93 µM) | MIC [36]: 0.98 µg/mL (≈ 2.93 µM) | MIC [37]: 0.98 µg/mL (≈ 2.93 µM) | MIC (Bifidobacterium animalis [38]): 0.98 µg/mL (≈ 2.93 µM) | MIC (Bifidobacterium bifidum [39]): 0.98 µg/mL (≈ 2.93 µM) | MIC (Bifidobacterium bifidum [40]): 0.98 µg/mL (≈ 2.93 µM) | MIC (Bifidobacterium breve [41]): 0.98 µg/mL (≈ 2.93 µM) | MIC (Bifidobacterium breve [42]): 0.98 µg/mL (≈ 2.93 µM) | MIC (Bifidobacterium longum [43]): 0.98 µg/mL (≈ 2.93 µM) | MIC (Bifidobacterium longum [44]): 0.98 µg/mL (≈ 2.93 µM) | MIC (Bifidobacterium longum [45]): 0.98 µg/mL (≈ 2.93 µM) | MIC (Bifidobacterium longum [46]): 0.98 µg/mL (≈ 2.93 µM) | MIC [47]: 0.98 µg/mL (≈ 2.93 µM)
SMILES: CC1(C)S[C@@H]2[C@H](NC(=O)Cc3ccccc3)C(=O)N2[C@H]1C(=O)O [PENICILLIN G]
